Columns and labels:
[1] = biological target: T1, Serine/threonine-protein kinase ULK2 (Homo sapiens, UniProt Q8IYT8); experiment: Inhibition of SUMO-tagged ULK2 (unknown origin) kinase domain expressed in KRX cells using [32P]-gamma-ATP and myelin basic protein substrate incubated for 7 mins; type: single protein
T1 sequence (Q8IYT8 whole entry): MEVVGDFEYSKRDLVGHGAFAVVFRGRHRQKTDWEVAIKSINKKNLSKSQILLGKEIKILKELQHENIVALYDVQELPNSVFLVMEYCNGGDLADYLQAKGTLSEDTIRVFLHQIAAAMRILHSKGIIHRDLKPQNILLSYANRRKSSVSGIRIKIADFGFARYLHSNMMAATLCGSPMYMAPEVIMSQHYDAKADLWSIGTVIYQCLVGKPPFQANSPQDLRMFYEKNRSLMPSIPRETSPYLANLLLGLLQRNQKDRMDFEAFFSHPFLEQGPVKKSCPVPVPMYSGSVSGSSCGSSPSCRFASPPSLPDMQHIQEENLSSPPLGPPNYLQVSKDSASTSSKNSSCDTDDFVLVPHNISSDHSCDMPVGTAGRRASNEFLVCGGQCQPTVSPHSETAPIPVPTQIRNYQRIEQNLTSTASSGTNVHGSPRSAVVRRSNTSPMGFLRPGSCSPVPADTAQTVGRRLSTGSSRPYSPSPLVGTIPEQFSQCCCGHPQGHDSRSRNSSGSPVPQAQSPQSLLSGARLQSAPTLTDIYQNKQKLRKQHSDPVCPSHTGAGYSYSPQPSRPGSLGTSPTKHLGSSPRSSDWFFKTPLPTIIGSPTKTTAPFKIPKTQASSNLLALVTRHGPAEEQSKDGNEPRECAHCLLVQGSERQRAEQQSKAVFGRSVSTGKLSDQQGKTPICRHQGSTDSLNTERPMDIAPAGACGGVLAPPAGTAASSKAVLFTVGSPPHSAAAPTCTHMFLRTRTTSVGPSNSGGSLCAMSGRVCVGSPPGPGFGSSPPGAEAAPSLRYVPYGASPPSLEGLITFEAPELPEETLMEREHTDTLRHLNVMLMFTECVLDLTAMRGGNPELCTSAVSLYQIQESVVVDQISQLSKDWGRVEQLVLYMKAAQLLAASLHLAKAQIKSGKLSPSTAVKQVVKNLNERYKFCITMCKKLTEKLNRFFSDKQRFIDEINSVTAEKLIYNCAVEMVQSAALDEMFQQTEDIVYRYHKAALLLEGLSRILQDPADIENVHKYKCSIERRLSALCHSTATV
Outline: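 Enzyme at 5 nM with 50 µM cold ATP, 0.05 µCi/µl 32P-γ-ATP and 20 µM myelin basic protein as substrate. Reactions were spotted onto nitrocellulose, washed three times in 1% phosphoric acid, dried and imaged by phosphorimager. IC50 from curve fitting; duplicate.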

[2] = biological target: T2, 3-phosphoinositide-dependent protein kinase 1 (Homo sapiens, UniProt O15530); experiment: Inhibition of recombinant PDK1 (unknown origin) using PDK1tide substrate incubated for 7 mins
T2 sequence (O15530 whole entry): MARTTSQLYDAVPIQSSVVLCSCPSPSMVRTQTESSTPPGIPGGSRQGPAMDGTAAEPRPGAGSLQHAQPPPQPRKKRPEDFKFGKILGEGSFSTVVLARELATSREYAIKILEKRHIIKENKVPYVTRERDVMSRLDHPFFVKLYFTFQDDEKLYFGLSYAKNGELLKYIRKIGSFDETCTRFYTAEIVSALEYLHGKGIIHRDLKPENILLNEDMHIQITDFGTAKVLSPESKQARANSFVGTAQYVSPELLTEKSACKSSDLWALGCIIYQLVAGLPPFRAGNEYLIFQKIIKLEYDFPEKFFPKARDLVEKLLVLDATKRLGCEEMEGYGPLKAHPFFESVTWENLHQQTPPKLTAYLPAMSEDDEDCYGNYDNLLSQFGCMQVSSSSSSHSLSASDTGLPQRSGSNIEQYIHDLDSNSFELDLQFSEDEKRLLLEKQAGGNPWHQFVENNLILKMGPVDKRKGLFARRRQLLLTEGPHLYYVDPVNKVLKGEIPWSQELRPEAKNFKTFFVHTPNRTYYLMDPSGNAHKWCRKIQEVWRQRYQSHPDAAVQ
Outline: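 Recombinant PDK1 at 5 nM with 50 µM synthetic PDK1tide in 50 mM HEPES pH 7.5, 10 mM MgCl2, 1 mg/ml BSA, 0.02% Triton-X and 50 µM DTT. Stopped after 7 min by spotting onto nitrocellulose, washed three times in 1% phosphoric acid and phosphorimaged. IC50 from curve fitting; duplicate.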

[3] = biological target: Ribosomal protein S6 kinase alpha-1 (Homo sapiens) (UniProt Q15418); experiment: Inhibition of RSK1 (unknown origin) at 2 uM by radioactive filter-binding assay
Outline: (§1)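 Panel profiling of one compound against 50 kinases, carried out in duplicate at the International Centre for Protein Kinase Profiling. Radioactive filter-binding format.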

[4] = biological target: Dual specificity mitogen-activated protein kinase kinase 1 (Homo sapiens) (UniProt Q02750); experiment: Inhibition of MKK1 (unknown origin) at 2 uM by radioactive filter-binding assay; outline: as §1
Chain of Dual specificity mitogen-activated protein kinase kinase 1 (Homo sapiens) (Q02750 whole entry): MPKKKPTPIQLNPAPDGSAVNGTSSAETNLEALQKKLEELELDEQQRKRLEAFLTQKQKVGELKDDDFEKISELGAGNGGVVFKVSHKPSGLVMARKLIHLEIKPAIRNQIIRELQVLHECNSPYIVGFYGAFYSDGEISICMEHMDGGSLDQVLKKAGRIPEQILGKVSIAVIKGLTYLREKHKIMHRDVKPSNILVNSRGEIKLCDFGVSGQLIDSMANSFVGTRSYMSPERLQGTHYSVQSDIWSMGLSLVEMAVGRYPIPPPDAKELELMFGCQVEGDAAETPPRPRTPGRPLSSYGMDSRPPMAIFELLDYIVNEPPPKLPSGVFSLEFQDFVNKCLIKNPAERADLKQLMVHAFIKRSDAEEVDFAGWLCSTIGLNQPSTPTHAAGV

[5] = biological target: MAP/microtubule affinity-regulating kinase 3 (Homo sapiens) (UniProt P27448); experiment: Inhibition of MARK3 (unknown origin) at 2 uM by radioactive filter-binding assay; outline: as §1
[6] = biological target: Mitogen-activated protein kinase kinase kinase 11 (Homo sapiens) (UniProt Q16584); experiment: Inhibition of MLK3 (unknown origin) at 2 uM by radioactive filter-binding assay; outline: as §1
Chain of Mitogen-activated protein kinase kinase kinase 11 (Homo sapiens) (Q16584 whole entry, looked up): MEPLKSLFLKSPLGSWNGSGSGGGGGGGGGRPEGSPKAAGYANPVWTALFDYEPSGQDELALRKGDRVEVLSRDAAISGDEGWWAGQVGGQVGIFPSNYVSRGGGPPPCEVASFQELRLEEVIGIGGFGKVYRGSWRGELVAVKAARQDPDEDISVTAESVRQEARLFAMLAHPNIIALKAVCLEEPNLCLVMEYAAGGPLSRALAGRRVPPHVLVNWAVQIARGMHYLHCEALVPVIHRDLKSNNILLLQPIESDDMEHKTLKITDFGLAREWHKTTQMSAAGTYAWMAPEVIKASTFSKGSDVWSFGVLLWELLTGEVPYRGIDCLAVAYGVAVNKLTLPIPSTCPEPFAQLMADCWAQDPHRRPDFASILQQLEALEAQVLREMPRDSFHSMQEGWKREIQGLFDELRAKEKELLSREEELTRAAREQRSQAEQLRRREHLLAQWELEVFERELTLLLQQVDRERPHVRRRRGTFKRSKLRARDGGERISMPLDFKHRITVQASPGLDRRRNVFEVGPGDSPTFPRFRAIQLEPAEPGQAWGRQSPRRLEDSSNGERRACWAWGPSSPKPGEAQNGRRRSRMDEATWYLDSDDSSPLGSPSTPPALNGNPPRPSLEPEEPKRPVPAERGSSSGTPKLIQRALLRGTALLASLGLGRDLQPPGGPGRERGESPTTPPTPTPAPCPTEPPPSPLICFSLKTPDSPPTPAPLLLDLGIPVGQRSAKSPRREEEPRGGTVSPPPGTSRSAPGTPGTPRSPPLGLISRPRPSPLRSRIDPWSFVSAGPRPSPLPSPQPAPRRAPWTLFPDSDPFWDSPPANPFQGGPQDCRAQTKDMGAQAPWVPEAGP

[7] = biological target: AMP-activated protein kinase, AMPK (Homo sapiens) (UniProt P54646+O43741+P54619+Q9UGJ0+Q9Y478+Q13131+Q9UGI9); experiment: Inhibition of AMPK (unknown origin) at 2 uM by radioactive filter-binding assay; type: protein-complex assay; outline: as §1
[8] = biological target: Calcium/calmodulin-dependent protein kinase type 1 (Homo sapiens) (UniProt Q14012); experiment: Inhibition of CAMK1 (unknown origin) at 250 nM by radioactive filter-binding assay; outline: as §1
[9] = biological target: SRSF protein kinase 1 (Homo sapiens) (UniProt Q96SB4); experiment: Inhibition of SRPK1 (unknown origin) at 250 nM by radioactive filter-binding assay; outline: as §1
Chain of SRSF protein kinase 1 (Homo sapiens) (Q96SB4 whole entry): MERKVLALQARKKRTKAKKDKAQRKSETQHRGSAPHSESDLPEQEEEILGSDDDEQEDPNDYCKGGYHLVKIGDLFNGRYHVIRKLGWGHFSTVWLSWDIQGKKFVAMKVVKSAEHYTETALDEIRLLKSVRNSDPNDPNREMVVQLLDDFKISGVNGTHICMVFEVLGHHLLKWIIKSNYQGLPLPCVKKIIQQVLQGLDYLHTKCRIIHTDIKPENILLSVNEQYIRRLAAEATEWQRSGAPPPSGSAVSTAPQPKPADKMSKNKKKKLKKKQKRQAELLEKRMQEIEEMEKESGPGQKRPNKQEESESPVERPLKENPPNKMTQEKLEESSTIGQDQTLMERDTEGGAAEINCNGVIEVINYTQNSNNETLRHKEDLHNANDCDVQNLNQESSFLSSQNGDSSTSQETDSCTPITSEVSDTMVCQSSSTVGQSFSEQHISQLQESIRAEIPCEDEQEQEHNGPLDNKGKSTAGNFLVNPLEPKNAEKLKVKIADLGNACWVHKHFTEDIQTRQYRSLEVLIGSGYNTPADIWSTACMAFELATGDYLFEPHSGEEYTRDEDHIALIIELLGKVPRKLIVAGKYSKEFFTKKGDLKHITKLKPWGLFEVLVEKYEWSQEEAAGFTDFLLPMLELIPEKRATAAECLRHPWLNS

[10] = biological target: Tyrosine-protein kinase BTK (Homo sapiens) (UniProt Q06187); experiment: Inhibition of BTK (unknown origin) at 250 nM by radioactive filter-binding assay; outline: as §1
Chain of Tyrosine-protein kinase BTK (Homo sapiens) (Q06187 whole entry): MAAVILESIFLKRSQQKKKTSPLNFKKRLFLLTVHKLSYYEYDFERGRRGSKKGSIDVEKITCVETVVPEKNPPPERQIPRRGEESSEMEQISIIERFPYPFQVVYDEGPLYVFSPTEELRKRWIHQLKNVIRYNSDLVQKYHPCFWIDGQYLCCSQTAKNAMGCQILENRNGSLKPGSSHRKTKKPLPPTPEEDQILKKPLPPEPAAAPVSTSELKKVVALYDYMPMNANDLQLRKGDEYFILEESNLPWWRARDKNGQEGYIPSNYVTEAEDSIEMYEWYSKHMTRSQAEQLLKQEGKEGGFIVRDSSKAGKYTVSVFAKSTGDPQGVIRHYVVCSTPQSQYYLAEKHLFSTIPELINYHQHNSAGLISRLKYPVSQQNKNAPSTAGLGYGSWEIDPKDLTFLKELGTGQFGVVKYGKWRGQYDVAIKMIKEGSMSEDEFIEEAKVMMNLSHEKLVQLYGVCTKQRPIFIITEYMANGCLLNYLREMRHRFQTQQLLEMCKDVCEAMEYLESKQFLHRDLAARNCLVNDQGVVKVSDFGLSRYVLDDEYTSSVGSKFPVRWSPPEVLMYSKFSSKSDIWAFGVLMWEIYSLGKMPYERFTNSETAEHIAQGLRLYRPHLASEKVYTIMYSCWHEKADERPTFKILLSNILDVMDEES

[11] = biological target: Proto-oncogene tyrosine-protein kinase Src (Homo sapiens) (UniProt P12931); experiment: Inhibition of SRC (unknown origin) at 250 nM by radioactive filter-binding assay; outline: as §1
Chain of Proto-oncogene tyrosine-protein kinase Src (Homo sapiens) (P12931 2-536 limits assumed): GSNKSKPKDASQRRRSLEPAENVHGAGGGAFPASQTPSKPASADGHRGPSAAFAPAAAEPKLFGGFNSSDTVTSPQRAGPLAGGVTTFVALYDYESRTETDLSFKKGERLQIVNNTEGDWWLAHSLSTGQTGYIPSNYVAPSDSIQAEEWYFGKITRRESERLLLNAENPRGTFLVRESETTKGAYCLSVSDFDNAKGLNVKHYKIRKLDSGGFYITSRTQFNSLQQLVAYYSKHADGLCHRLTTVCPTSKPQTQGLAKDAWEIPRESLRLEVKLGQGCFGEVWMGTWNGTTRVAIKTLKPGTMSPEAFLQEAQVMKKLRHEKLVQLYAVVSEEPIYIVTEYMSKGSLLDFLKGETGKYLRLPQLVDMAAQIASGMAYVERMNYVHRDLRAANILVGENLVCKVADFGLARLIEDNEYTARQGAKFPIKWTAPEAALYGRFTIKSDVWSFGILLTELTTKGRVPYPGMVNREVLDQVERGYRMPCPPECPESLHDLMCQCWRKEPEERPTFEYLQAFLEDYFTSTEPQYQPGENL

[12] = biological target: Serine/threonine-protein kinase D1 (Homo sapiens) (UniProt Q15139); experiment: Inhibition of PKD1 (unknown origin) at 250 nM by radioactive filter-binding assay; outline: as §1
Chain of Serine/threonine-protein kinase D1 (Homo sapiens) (Q15139 whole entry, canonical isoform): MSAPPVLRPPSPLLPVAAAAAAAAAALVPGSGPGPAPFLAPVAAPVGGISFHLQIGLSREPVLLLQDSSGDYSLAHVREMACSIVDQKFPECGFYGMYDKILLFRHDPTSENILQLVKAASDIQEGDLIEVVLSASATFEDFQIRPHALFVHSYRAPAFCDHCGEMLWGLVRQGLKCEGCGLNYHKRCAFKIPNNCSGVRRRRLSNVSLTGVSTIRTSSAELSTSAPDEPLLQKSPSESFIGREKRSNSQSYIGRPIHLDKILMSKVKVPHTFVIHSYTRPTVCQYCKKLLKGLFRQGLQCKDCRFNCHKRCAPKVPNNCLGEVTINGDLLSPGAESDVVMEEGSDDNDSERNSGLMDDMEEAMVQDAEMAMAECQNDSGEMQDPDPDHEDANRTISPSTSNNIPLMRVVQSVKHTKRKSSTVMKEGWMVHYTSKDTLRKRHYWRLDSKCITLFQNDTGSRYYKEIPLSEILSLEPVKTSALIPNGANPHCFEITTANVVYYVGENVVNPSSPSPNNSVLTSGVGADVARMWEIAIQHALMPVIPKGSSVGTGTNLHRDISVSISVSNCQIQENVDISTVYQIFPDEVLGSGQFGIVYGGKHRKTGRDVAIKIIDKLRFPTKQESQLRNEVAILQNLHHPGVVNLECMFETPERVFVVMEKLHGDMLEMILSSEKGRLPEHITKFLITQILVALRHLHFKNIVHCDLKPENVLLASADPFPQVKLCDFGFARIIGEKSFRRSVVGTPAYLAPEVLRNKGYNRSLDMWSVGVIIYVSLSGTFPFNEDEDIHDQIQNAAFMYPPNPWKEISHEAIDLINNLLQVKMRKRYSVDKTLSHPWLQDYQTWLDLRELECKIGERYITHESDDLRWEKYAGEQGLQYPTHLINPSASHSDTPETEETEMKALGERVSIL

[13] = biological target: Casein kinase I isoform delta (Homo sapiens) (UniProt P48730); experiment: Inhibition of CK1delta (unknown origin) at 250 nM by radioactive filter-binding assay; outline: as §1
Chain of Casein kinase I isoform delta (Homo sapiens) (P48730 whole entry, looked up, canonical isoform): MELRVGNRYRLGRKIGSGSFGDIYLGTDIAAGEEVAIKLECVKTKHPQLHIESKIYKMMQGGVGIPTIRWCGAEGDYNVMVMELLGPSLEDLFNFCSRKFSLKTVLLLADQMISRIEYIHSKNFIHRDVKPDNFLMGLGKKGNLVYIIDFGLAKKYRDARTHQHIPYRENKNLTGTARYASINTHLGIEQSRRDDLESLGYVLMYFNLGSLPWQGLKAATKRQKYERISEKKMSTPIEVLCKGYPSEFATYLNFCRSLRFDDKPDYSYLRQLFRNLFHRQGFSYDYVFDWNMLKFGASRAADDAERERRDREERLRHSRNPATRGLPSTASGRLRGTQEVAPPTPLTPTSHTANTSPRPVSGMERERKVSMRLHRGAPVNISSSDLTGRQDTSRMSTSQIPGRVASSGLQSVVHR

[14] = biological target: Calcium/calmodulin-dependent protein kinase kinase 2 (Homo sapiens) (UniProt Q96RR4); experiment: Inhibition of CAMKKB (unknown origin) at 250 nM by radioactive filter-binding assay; outline: as §1
[15] = biological target: Tyrosine-protein kinase Lck (Homo sapiens) (UniProt P06239); experiment: Inhibition of LCK (unknown origin) at 250 nM by radioactive filter-binding assay; outline: as §1
Chain of Tyrosine-protein kinase Lck (Homo sapiens) (P06239 2-509 limits assumed): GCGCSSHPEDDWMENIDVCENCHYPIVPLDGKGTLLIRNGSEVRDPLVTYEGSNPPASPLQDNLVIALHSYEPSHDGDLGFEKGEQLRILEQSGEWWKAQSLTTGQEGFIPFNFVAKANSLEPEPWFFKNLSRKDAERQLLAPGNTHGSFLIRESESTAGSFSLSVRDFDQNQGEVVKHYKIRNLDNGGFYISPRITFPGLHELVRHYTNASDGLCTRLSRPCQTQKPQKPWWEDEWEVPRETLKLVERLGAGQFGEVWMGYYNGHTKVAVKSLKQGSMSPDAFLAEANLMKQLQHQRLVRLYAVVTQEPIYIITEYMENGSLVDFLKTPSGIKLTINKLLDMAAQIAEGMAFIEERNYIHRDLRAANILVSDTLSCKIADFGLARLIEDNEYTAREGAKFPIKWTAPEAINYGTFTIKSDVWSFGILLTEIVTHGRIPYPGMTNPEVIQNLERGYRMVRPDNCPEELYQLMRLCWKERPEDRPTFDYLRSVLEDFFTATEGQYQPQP

Row | SMILES | IC50 [1] [nM] | IC50 [2] [nM] | inhibition [3] [%] | inhibition [4] [%] | inhibition [5] [%] | inhibition [6] [%] | inhibition [7] [%] | inhibition [8] [%] | inhibition [9] [%] | inhibition [10] [%] | inhibition [11] [%] | inhibition [12] [%] | inhibition [13] [%] | inhibition [14] [%] | inhibition [15] [%]
1 | NCCCNc1nc(Nc2cccc(NC(=O)N3CCCC3)c2)ncc1I | 360 | 710 | > 80 | > 80 | > 80 | > 80 | > 80 | – | – | – | – | – | – | – | –
2 | c1ccc2c(Nc3cc(C4CCC4)[nH]n3)nc(Nc3ccc4[nH]cnc4c3)nc2c1 | 13 | 420 | – | – | – | – | – | > 80 | > 80 | > 80 | > 80 | > 80 | > 80 | > 80 | > 80

— ChEMBL document CHEMBL3603808, “Discovery and structure of a new inhibitor scaffold of the autophagy initiating kinase ULK1” (Bioorg Med Chem, 2015)
